# Assay outcomes deposited in PubChem by Broad Institute.
# Rows were chosen to be rich in hits. Some 3.5% of all compounds tested hit in one or more screens of this group.
# FN deposit inh – fibronectin deposition inhibition | 350,000 compounds, 0.086% hits | inhibition, % at 12.6 µM | AID 743247 | AH1F fibroblasts, Alexa488-fibronectin deposition fluorescence, overnight;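 active = mean inhibition across replicates of 30% or more, regardless of how many single replicates reach that level; inconclusive = mean under 30% yet at least half of replicates reach 30%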;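 also: positive control wells lacked labelled fibronectin entirely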
#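 material = AH1F fibroblast monolayer depositing Alexa488-labelled fibronectin into matrix | amount = 10000 AH1F cells/well | buffer or medium = DMEM plus 2% serum, read in PBS | incubation = 1 h cell adhesion before compound, then overnight fibronectin incubation | detection = fluorescence at 485 nm excitation, 525 nm emission | evaluation = percent inhibition as loss of matrix-bound fibronectin fluorescence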
# PGC1a acetyl inh – modulators of PGC1a acetylation; 350,000 compounds, 0.17% hits; inhibition, % at 15.6 µM; U2OS PGC1a acetylation, AlphaScreen anti-acetyl-lysine; with virally co-expressed GCN5 acetyltransferase;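 active = every replicate shows inhibition of at least 40%; inconclusive = mean inhibition at least 40% but some replicate below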;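 also: 0% = neutral control wells and 100% = positive control wells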
# Env fusion inh – inhibitors of HIV Env-mediated cell fusion. HeLa-JRFL Env/CEM21 cell fusion, luciferase. inhibition, % at 12.3 µM. 360,000 compounds, 1.1% hits;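 active = mean replicate inhibition score of at least 50 and every replicate individually at or above 50; inconclusive = only one of the two criteria met; inactive = mean below 50 and not all replicates reaching 50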;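 also: 0% = plate neutral controls and 100% = maraviroc near 300 nM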
# PglD inh – PglD (C. jejuni) enzyme inhibition | purified PglD enzyme, DTNB colorimetric CoA detection | inhibition, % at 12.5 µM | 360,000 compounds, 0.098% hits | AID 602405; in the data active = inhibition above about 16%, passing the limit was not always enough; inconclusive = no clear call, values can overlap the other calls
# DENV2 CPE – inhibitors of DENV2 cytopathic effect. DENV2-infected cells, cytopathic effect rescue, plate reader. AID 651640. CPE inhibition, % at 9.99 µM. 350,000 compounds, 1.7% hits; in the data active = CPE inhibition above about 20%, passing the limit was not always enough; inconclusive = no clear call, values can overlap the other calls; tested in BHK-21 cells;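 also: 0% = median of neutral control wells and 100% = median of positive control wells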
# rRNA inh HTS – selective bacterial rRNA inhibition in E. coli; E. coli WT GFP vs humanized-ribosome RFP mutants, fluorescence, 24 h; active compounds read low; DMSO median 0, no signal -100; GFP signal change (wild-type ribosome), % (test concentration not listed); 350,000 compounds, 1.6% hits; AID 720706;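 active = significant combined selectivity score with lowered wild-type GFP, culture density cut under 30%, mutant RFP and density less affected; inactive = any of these conditions unmet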
# Active calls of the source: *; i = inactive; ? = inconclusive; / = not tested or not shown; [ ] = dose if it differs, or a comment.
SMILES,FN deposit inh,PGC1a acetyl inh,Env fusion inh,PglD inh,DENV2 CPE,rRNA inh HTS
CCNC(=O)C[C@@H]1CC[C@H]2[C@H](COc3ccc(NC(=O)c4cccs4)cc3C(=O)N2C)O1,-9.3,8.7,2.4[16.7 µM],4.8,-6.6,-1.9
CC(=O)N1CCC(=NNc2nc3ccccc3[nH]2)CC1,3.9,-2.9,-5.8,-5.7,-1.6,-18.1*
Clc1cc(Br)ccc1OCCCn1ccnc1,-2.5,-8.0,-65.1,/,36.6*,-25.4
C[C@@H]1CN([C@H](C)CO)C(=O)c2cc(NC(=O)Nc3ccc(C(F)(F)F)cc3)ccc2O[C@@H](C)CCCCO[C@H]1CN(C)Cc1ccc(Cl)c(Cl)c1,/,1.3,1.9[16.7 µM],2.9,2.8,-5.2
CC(=O)N1[C@H](CO)[C@@H](c2ccccc2)C12CN(Cc1nccs1)C2,/,3.4,/,/,2.9,4.8
CCOC(=O)CC1(c2ccc(OC)c(OC)c2)C(=O)c2ccccc2C1=O,11.4,-0.3,10.6,/,2.7,-26.9*
C[C@H](CO)N1C[C@H](C)[C@H](CN(C)C)Oc2ccc(NC(=O)C3CC3)cc2CC1=O,5.3,5.4,5.4[16.7 µM],-0.5,-2.5,0.4
CCCC#Cc1ccc2c(c1)[C@H]1[C@H](CCN1S(=O)(=O)c1cn(C)cn1)[C@H](CO)N2,-13.4,-7.9,/,/,65.0*,0.4
O=C(C[C@@H]1CC[C@@H]2[C@H](COC[C@@H](O)CN2S(=O)(=O)c2ccccc2)O1)N1CCOCC1,-1.5,-0.3,-2.6[16.7 µM],9.5,-1.7,5.7
COc1cccc(-c2ccc3c(c2)[C@@H]2[C@@H](CCN2C(=O)Nc2ccccc2OC)[C@@H](CO)N3C)c1,-8.6,10.8,/,-1.3,29.0*,-9.4
CCCC#Cc1ccc2c(c1)O[C@@H](CN(C)C(=O)C1CCCCC1)[C@H](C)CN([C@H](C)CO)S2(=O)=O,/,2.6,62.3*[16.7 µM],/,/,-4.2
O=C(N[C@H]1CC[C@H](CC(=O)N2CCC(Cc3ccccc3)CC2)O[C@H]1CO)c1cnccn1,-2.8,-6.3,-0.9[16.7 µM],-0.3,-2.7,-4.0
COc1cc(SC)ccc1C(=O)NC1CCCCC1,-0.3,9.0,i,1.3,/,/
Cc1cccc(C(=O)N2CCC(=O)N(C(COCc3ccccc3)Cc3ccccc3)CC2)c1 (stereo not drawn),13.8,-12.4,29.4,3.7,-16.1,-20.6
Cc1ccc(C(=O)c2c(NC(=O)c3ccccc3C)sc(C)c2C)cc1,2.3,/,18.7,-12.3,/,/
CN1CCCN=C1/C=C/c1cccs1,6.6,/,-17.9,3.3,73.9*,12.8
O=C(CN1CCOCC1)NCC[C@H]1CC[C@@H](NC(=O)c2ccccc2F)[C@@H](CO)O1,-0.6,4.3,0.9[16.7 µM],4.1,10.3,2.6
C[C@@H]1CN([C@@H](C)CO)C(=O)c2cccc(NC(=O)Nc3ccccc3)c2O[C@@H]1CN(C)C(=O)Nc1ccc(C(F)(F)F)cc1,/,10.5,0.3[16.7 µM],-2.2,38.0*,-1.1
Cc1cc(C)nc(Nc2nc(C(N)CCc3ccccc3)cs2)n1 (stereo not drawn),1.6,-5.7,74.1*,5.5,1.7,-4.5
COc1cccc(S(=O)(=O)N(C)C[C@H]2Oc3cc(C4=CCCC4)ccc3S(=O)(=O)N([C@@H](C)CO)C[C@H]2C)c1,-0.9,-19.4,110.2*[16.7 µM],-0.2,-8.0,6.6
N#Cc1ccc(-c2ccc(OCC(=O)NN=Cc3ccncc3)cc2)cc1,8.6,/,-1.9,/,29.5*,/
C[C@@H]1CN([C@H](C)CO)C(=O)c2cc(NS(C)(=O)=O)ccc2O[C@@H]1CN(C)Cc1ccc(C(F)(F)F)cc1,/,-13.3,3.4[16.7 µM],3.2,-9.4,-1.5
CC(=O)N1CC2(C1)[C@H](c1ccccc1)[C@@H](CO)N2CC1CCOCC1,/,4.5,/,/,60.5*,-0.6
Cc1cc([N+](=O)[O-])ccc1-c1ccc(/C=N/NC(=O)c2ccc(Br)o2)o1,2.8,/,-0.4,-1.7,-3.2,7.7
CN(c1ccccc1)S(=O)(=O)c1ccc(-c2ccccc2)cc1,4.7,1.4,-19.2,1.9,-2.5,-23.6*
SMILES,FN deposit inh,PGC1a acetyl inh,Env fusion inh,PglD inh,DENV2 CPE,rRNA inh HTS
C[C@@H]1CN([C@@H](C)CO)C(=O)c2ccccc2-c2ccccc2CO[C@@H]1CN(C)S(=O)(=O)c1cccc(F)c1,-7.2,21.3,14.2[16.7 µM],/,/,0.3
CCCC#Cc1ccc2c(c1)[C@@H]1[C@@H](CCN1S(=O)(=O)c1ccccc1C)[C@@H](CO)N2,-12.7,/,/,/,65.7*,-4.9
C[C@@H]1CCCCO[C@H](CN(C)Cc2ccc(C(F)(F)F)cc2)[C@H](C)CN([C@@H](C)CO)C(=O)c2cc(NC(=O)CCCN(C)C)ccc2O1,/,-5.5,-9.2[16.7 µM],0.3,0.1,-3.0
C[C@@H]1CN([C@H](C)CO)C(=O)c2cc(NC(=O)Nc3ccccc3)ccc2O[C@@H](C)CCCCO[C@H]1CN(C)S(=O)(=O)c1ccc(Cl)cc1,/,-9.6,42.3[16.7 µM],-8.2,4.1,-0.4
Cc1sc2ncn(CC(=O)Nc3ccccc3F)c(=O)c2c1-c1ccccc1,7.3,0.2,-22.3,0.3,-4.3,-28.4*
COCCNC(=S)N1CCN(c2nc(-c3ccc(Cl)cc3)cs2)CC1,-11.9,7.2,16.9,5.7,-3.3,-21.1
COc1ccccc1S(=O)(=O)N[C@H]1C=C[C@H](CC(=O)NCc2cccc(F)c2)O[C@H]1CO,-5.8,-0.6,3.1[16.7 µM],-5.1,28.4*,-3.1
COCCNC(=O)C[C@@H]1CC[C@@H]2[C@H](COc3ccc(NC(=O)Cc4ccccc4)cc3C(=O)N2C)O1,-9.6,3.1,-5.6[16.7 µM],1.7,-0.5,-1.4
Cc1cc(C(=O)CN2C(=O)c3ccccc3S2(=O)=O)c(C)n1C(C)C,-0.2,/,91.3*,-5.8,-4.8,-7.9
Cc1cc(C(=O)N/N=C/c2ccc(-c3ccc([N+](=O)[O-])cc3C)o2)n[nH]1,3.5,4.6,5.5,2.9,14.4,-41.2*
C[C@H](CO)N1C[C@H](C)[C@H](CN(C)C(=O)C2CCC2)Oc2cc(C#CCN(C)C)ccc2S1(=O)=O,/,-0.8,-14.2[16.7 µM],3.9,4.1,4.1
O=C(NC1CCCC1)N[C@H]1C=C[C@@H](CC(=O)N2CCOCC2)O[C@@H]1CO,-2.5,-5.2,-14.0[16.7 µM],-0.2,35.8*,3.5
Cc1ccc(CNC(=O)CCNS(=O)(=O)c2ccc3c(c2)c(=O)n(C)c(=O)n3C)cc1,/,3.8,5.6,-2.4,/,/
COc1ccc(S(=O)(=O)N(C)C[C@@H]2Oc3c(NC(=O)c4nc5ccccc5s4)cccc3C(=O)N([C@@H](C)CO)C[C@H]2C)cc1,-0.1,1.7,-22.4[16.7 µM],/,/,3.2
C[C@@H]1CCCCO[C@@H](CN(C)CC2CCCCC2)[C@H](C)CN([C@@H](C)CO)C(=O)c2cc(NC(=O)Nc3ccc(F)cc3)ccc2O1,/,-13.8,18.5[16.7 µM],-0.7,29.1*,-0.8
CC1(c2nnc(-c3ccccc3)o2)CC(c2c(Cl)cccc2Cl)=NO1 (stereo not drawn),-1.4,9.4,18.5,-4.0,-0.3,-28.6*
O=C(CN1CCOCC1)N1CCCCN2[C@@H](CO)[C@H](c3ccc(C#Cc4ccccc4F)cc3)[C@@H]2C1,/,-8.4,/,-0.2,/,5.2
CCCCN(Cc1ccccc1)S(=O)(=O)c1cc(Br)cc2c1N(C(C)=O)C(C)C2 (stereo not drawn),-0.8,4.8,63.1*,4.8,/,/
